Bioassay records from PubChem.
In the library only some 4.9% were active in any assay of this set; here they are far more common.
NPY-Y1 PAM-ag: human NPY-Y1 potentiation or agonism, primary screen; P25929; AID 1304; activation, % at 3.6 µM; NPY-Y1 expressing cells, potentiator/agonist activation; 0.37% of 220,000 active; in the data active = activation above about 33%, passing the limit was not always enough;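 also: cells stimulated with NPY at EC10 then isoproterenol at EC100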
Target sequence (P25929 whole entry, looked up): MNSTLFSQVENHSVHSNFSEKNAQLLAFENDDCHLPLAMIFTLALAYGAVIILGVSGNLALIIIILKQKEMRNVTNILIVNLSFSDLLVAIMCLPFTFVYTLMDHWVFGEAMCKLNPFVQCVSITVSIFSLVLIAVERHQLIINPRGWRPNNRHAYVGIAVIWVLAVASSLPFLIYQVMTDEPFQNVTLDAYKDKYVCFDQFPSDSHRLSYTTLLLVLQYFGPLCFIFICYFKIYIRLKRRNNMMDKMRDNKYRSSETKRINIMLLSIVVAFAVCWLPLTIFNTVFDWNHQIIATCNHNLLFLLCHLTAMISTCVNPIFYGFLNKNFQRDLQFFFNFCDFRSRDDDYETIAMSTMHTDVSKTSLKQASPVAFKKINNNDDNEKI
NPY2 pot ag: potentiators or agonists of human neuropeptide Y receptor Y2 | P49146 | cells expressing NPY-Y2, potentiator/agonist read-out | activation, % at 3.6 µM | 0.45% of 220,000 active; in the data active = activation above about 27%;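 also: cells stimulated with NPY near EC25 plus isoproterenol at EC100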
NPY Y1 blocker: blocks the human neuropeptide Y Y1 receptor; inhibition, % at 3.6 µM; AID 1040; 1% of 200,000 active; HEK293-CNG Y1 cells, membrane potential fluorescence; NPY at EC95, then isoproterenol;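 active = inhibition above the campaign mean inhibition of all tested compounds plus 3 SD, cut at about 20% in these data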
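Test system – HEK293 Y1/CNG channel cell line · Also added – NPY agonist 25 nM, then isoproterenol 1 µM plus Ro 20-1724 25 µM · Compound dosing – one concentration, 3.6 µM, in 0.4% DMSO · Schedule – compound incubation 1 h at room temperature, readout 45 min post-stimulation · Technique – fluorescence, membrane potential probe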
RAM inhibit: yeast RAM network inhibition | 1.8% of 190,000 active | inhibition, % at 50 µM | S. cerevisiae dse1pr::URA3 reporter, 5-FOA growth OD615, 2 d; analog-sensitive cbk1-as2 kinase mutant strain;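 active = inhibition above a set limit, 3 SD over mean compound inhibition, cut at about 8.4% in these data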;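 also: inhibition rescues growth on 5-FOA so higher OD means more RAM inhibition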
NPY Y2 blocker: NPY-Y2 (human) receptor antagonism; 0.99% of 140,000 active; P49146; inhibition, % at 2.7 µM; NPY-Y2 expressing cells, antagonist mode; in the data active = inhibition above about 17%
WT yeast gro inh: growth inhibition of WT yeast, mitochondrial fusion screen | mitochondrial fusion phenotypic screen, WT strain | inhibition, % at 10 µM | 2.1% of 190,000 active; in the data active = inhibition above about 58%; tested in S. cerevisiae
RAM 5-FOA: RAM network inhibition, efflux-deficient strain; shares compounds with RAM inhibit; max inhibition, %; S. cerevisiae efflux-deficient reporter strain, 5-FOA growth OD615, 2 days; 1,200 tested, under 10 active; call rule not given here
Numbers stand for hits; 0 = inactive; - = not tested or not shown.

SMILES	NPY-Y1 PAM-ag	NPY2 pot ag	NPY Y1 blocker	RAM inhibit	NPY Y2 blocker	WT yeast gro inh	RAM 5-FOA
CCCCCOC(=O)C1C(c2ccccc2)C(C(=O)O)C1c1ccccc1 (configuration not stated)	0	0	0	14.6	0	0	0
Cc1ccc(NC(=O)/C=C/c2ccc([N+](=O)[O-])s2)cc1	0	0	0	0	0	0	-
C=CCOC(=O)/C(=C/c1cccc2ccccc12)NC(=O)c1ccccc1	0	0	0	41.8	0	0	0
O=C(CSc1nnc(-c2cccc(S(=O)(=O)N3CCCCC3)c2)o1)NCCC1=CCCCC1	0	0	0	11.5	0	0	0
COc1ccc2c(CC(=O)OCC(=O)Nc3cc(C)c(C)cc3[N+](=O)[O-])coc2c1	0	0	0	12	0	0	0
C(=N\Nc1ncnc2sc3c(c12)CCC3)/c1cccs1	0	0	0	0	0	0	-
Cc1c(C(=O)N2CCC(Cc3ccccc3)CC2)sc2ncnc(N3CCC(C)CC3)c12	0	0	0	0	-	0	-
COc1ccc(-c2ccc(SCC(=O)NCc3ccc4c(c3)OCO4)nn2)cc1OC	0	0	0	12	-	0	0
Cc1cc(NC(=O)c2cc(-c3ccco3)on2)n(-c2ccccc2)n1	0	0	0	0	0	0	-
O=C(/C=C/c1ccccc1)n1cnnc1SC/C=C/c1ccccc1	0	0	0	11.7	0	0	0
NC(N)=Nc1ccc(N=C(N)N)cc1	0	0	-	-	-	-	-
CCCCNS(=O)(=O)c1ccc(NS(=O)(=O)c2c(C)cc(C)cc2C)cc1	0	0	0	11.8	0	0	0
Cc1ccc(S(=O)(=O)N(CC(=O)Nc2ccccc2C(=O)O)c2cccc(Cl)c2C)cc1	0	0	0	14.2	0	0	0
COc1cc(CNn2c(C)n[nH]c2=S)cc(Cl)c1OCc1ccc(F)cc1	0	0	0	12.4	0	70.8	0
Cc1ccc2nsnc2c1NS(=O)(=O)c1c(C)ccc2nsnc12	0	0	0	0	0	-	-
Cc1ccc(S(=O)(=O)N2CCC(=O)N(C(COCc3ccc(Cl)c(Cl)c3)Cc3ccccc3)CC2)cc1 (configuration not stated)	0	0	0	11.5	0	0	0
Cc1cccc(COCC(Cc2ccccc2)N2CCN(C(=O)c3ccc(C(F)(F)F)cc3)CCC2=O)c1 (configuration not stated)	0	0	0	13.3	0	0	0
O=C(c1ccc2c3c(cccc13)CC2)C1CCCN(Cc2ccccn2)C1 (configuration not stated)	0	0	0	0	-	0	-
COc1ccc(/C=C/C(=O)Nc2cc(S(=O)(=O)N3CCCCC3)ccc2N2CCCCC2)cc1OC	0	0	0	11.8	0	0	0
CCCCCCN(C(=O)CCCCCN1C(=O)NC(c2ccc(-c3ccccc3)cc2)C(C(=O)OCc2ccccc2)=C1C)C(C(=O)NCCCC)c1ccc(OCC(=O)OC)cc1 (configuration not stated)	0	0	0	13	0	0	0
CCCSc1nc(SCC(=O)NCc2ccccc2)c2c3c(sc2n1)COC(C)(CC)C3 (configuration not stated)	0	0	0	12.3	0	0	0
O=S(=O)(NCCCc1ccccc1)c1cccc2nsnc12	0	0	0	0	0	0	-
Cn1c(=O)cc(OCCCC(=O)NCc2ccc(F)cc2Cl)c2ccccc21	0	0	0	15.6	-	0	0
CCCCn1nc2cc(C(=O)NCc3ccco3)ccc2c1OCC	0	0	0	0	0	0	-
COc1ccc(C(=O)N(Cc2ccco2)Cc2cccs2)c(O)c1	0	0	0	0	0	0	-
SMILES	NPY-Y1 PAM-ag	NPY2 pot ag	NPY Y1 blocker	RAM inhibit	NPY Y2 blocker	WT yeast gro inh	RAM 5-FOA
O=C(CCSc1nc(-c2ccco2)cc(C(F)(F)F)n1)NCc1ccccn1	0	0	0	0	0	0	-
Cc1ccc(NC(=O)Cc2nnc(N)s2)cc1	0	0	-	-	-	-	-
O=C(COc1cc(Cl)ccc1Cl)Nc1ccc2c(c1)CCC2	0	0	0	0	0	0	-
O=C(c1cnc(-c2ccccc2)s1)c1ccc(Cl)cc1Cl	0	0	0	13	0	64	0
COC(=O)c1scc(C)c1N/N=C(\C)c1ccc(F)cc1F	0	0	0	13	0	0	0
CN(Cc1ccccc1)C(=O)c1[nH]cnc1C(=O)N[C@@H](Cc1ccccc1)C(=O)OCc1ccccc1	0	0	0	12	-	0	0
CCOC(=O)c1ccc(COC(=O)c2ccc3c(c2)-c2ccccc2C3=O)cc1	0	0	0	12	0	0	0
Cc1ccccc1N1C(=O)CC1(C#N)c1ccc(OCc2ccccc2)cc1 (configuration not stated)	0	0	0	11	0	0	0
Cc1cc(C)cc(C(=O)NCC(=O)OCC(=O)c2cc(C)n(CC(F)(F)F)c2C)c1	0	0	0	0	0	0	-
Cc1ccc(C(=O)CC(=O)c2ccc(C(C)(C)C)cc2)cc1	0	0	0	20.1	-	0	0
Cc1cccc(OCc2nnc(SCC(=O)c3ccccc3)o2)c1	0	0	0	12.1	0	0	0
Cc1ccc2nc(-c3ccc(NC(=O)CSc4nccc(=O)[nH]4)cc3)sc2c1	0	0	0	12	-	0	0
CCOC(=O)c1c(NC(=O)CSc2nnc(-c3ccco3)o2)sc(C)c1C	0	0	0	12	0	0	0
Cc1ccc(C(=O)N2CCCC2)cc1S(=O)(=O)Nc1ccccc1	0	0	0	0	0	0	-
CCOC(=O)C1CCCN(C(=O)Cn2cnc3c2c(=O)n(C)c(=O)n3C)C1 (configuration not stated)	0	0	0	0	0	0	-
CCOC(=O)C1=C(N)n2c(s/c(=C\c3cccnc3)c2=O)=C(C(=O)OC)C1c1cccnc1 (configuration not stated)	0	0	0	-	0	-	-
C=CCn1c(C)cc(C(=O)COC(=O)/C=C/c2cccc(OC)c2)c1C	0	0	0	20	-	0	0
C(=N\Nc1nc(N2CCOCC2)nc(N2CCOCC2)n1)/c1ccco1	0	0	0	0	-	0	-
C=CCSC1=N/C(=C/c2ccsc2)C(=O)N1c1ccccc1	0	0	0	14	0	0	0
CC(C)C[C@H](NC(=O)c1nc[nH]c1C(=O)NCc1ccccc1)C(=O)OCc1ccccc1	0	0	0	14	-	0	0
N#Cc1ccccc1CSc1nc2ccsc2c(=O)n1Cc1ccccn1	0	0	0	0	0	0	-
CC(C)(C)c1ccc(C(=O)CS(=O)(=O)c2ccccc2)cc1	0	0	0	0	0	0	-
COc1ccc(OCCSc2nnnn2C2CCCCC2)cc1	0	0	0	0	0	0	-
CN(C)c1ccc(CNn2cnnc2SCC(=O)NC(C)(C)C)cc1	0	0	0	0	-	0	-
COc1ccc(C(=O)COC(=O)C(CCSC)NS(=O)(=O)c2ccc(Cl)cc2)cc1 (configuration not stated)	0	0	0	15.3	0	0	0
